Measured values published in ChEMBL document CHEMBL1134407, “Novel seco cyclopropa[c]pyrrolo[3,2-e]indole bisalkylators bearing a 3,3'-arylenebisacryloyl group as a linker” (J Med Chem, 2001).
In brackets after ≈: the same amount, converted by molar mass.

Tests used:
HeLa = test: Inhibitory activity against HeLaS3 human uterine cervix carcinoma cells; format: functional, cell-based
In short: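 HeLaS3 human uterine cervix carcinoma cells were exposed to the drug. The value is the drug concentration that inhibits cell growth by 50%.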

Mus musculus [1] = species: Mus musculus; test: Percentage tumor growth inhibition as compared with the untreated group; format: functional; set-up: concentration or dose not given beside the values
Mus musculus [2] = species: Mus musculus; test: Percentage change in body weight; format: functional
Mus musculus [3] = species: Mus musculus; test: Ratio between maximum dose within 10% body weight loss to tumor growth inhibition; format: functional
A2780 = test: Cytotoxicity against human cancer cell lines A2780 (ovarian); format: functional, cell-based
DLD-1 = test: Cytotoxicity against human cancer cell lines DLD-1 of colon.; format: functional, cell-based
[4] = system: KATO III stomach cancer cell line; test: Cytotoxicity against human cancer cell lines KATO III (gastric); format: functional, cell-based
SBC-3 = test: Cytotoxicity against human cancer cell lines SBC-3 of lung; format: functional, cell-based
[5] = Cytotoxicity against human cancer cell lines SBC-3 /ADR of lung (adriamycin resistant); format: functional, cell-based
ZR-75-1 = test: Cytotoxicity against human cancer cell lines ZR-75-1 of breast.; format: functional, cell-based
PC-3 = test: Cytotoxicity against human cancer cell lines PC-3 of lung; format: functional, cell-based
Homo sapiens [6] = test: Antitumor activity against human colon CX-1 tumor Xenografts in Athymic mice at a dose of 3.91 micro g/kg; format: functional
In short: (§1)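 Athymic mice carried implanted human colon CX-1 tumor xenografts. Each line gives the dose in μg/kg. Read-out is percentage tumor growth inhibition relative to the untreated group.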

Homo sapiens [7] = test: Antitumor activity against human colon CX-1 tumor Xenografts in Athymic mice at a dose of 7.81 micro g/kg; format: functional
In short: (§2)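 Athymic mice bearing human colon CX-1 tumour xenografts. Dose given in µg/kg. Read-out is percent tumour growth inhibition (TGI) relative to the untreated group.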

Homo sapiens [8] = test: Antitumor activity against human colon CX-1 tumor Xenografts in Athymic mice at a dose of 15.6 micro g/kg; format: functional; in short: as §2
Homo sapiens [9] = test: Antitumor activity against human colon CX-1 tumor Xenografts in Athymic mice at a dose of 9180 micro g/kg; format: functional; in short: as §1
[10] = Homo sapiens, HeLa, read-out: IC50

SMILES | IC50 (HeLa; [10]) | Inhibition (Mus musculus [1]) | Body weight change (Mus musculus [2]) | Ratio (Mus musculus [3]) | also measured
COC(=O)c1c(C(F)(F)F)[nH]c2c(O)cc3c(c12)[C@H](CCl)CN3C(=O)/C=C/c1ccccc1/C=C/C(=O)N1C[C@@H](CCl)c2c1cc(O)c1[nH]c(C(F)(F)F)c(C(=O)OC)c21 | 87.6 ng/mL (≈ 99.6 nM) | 70% | -6% | – | –
COC(=O)c1c(C(F)(F)F)[nH]c2c(O)cc3c(c12)[C@H](CCl)CN3C(=O)/C=C/c1cccc(-c2ccc(-c3cccc(/C=C/C(=O)N4C[C@@H](CCl)c5c4cc(O)c4[nH]c(C(F)(F)F)c(C(=O)OC)c54)c3)cc2)c1 | > 100 ng/mL | – | – | – | –
COC(=O)c1c(C(F)(F)F)[nH]c2c(O)cc3c(c12)[C@H](CCl)CN3C(=O)/C=C/c1ccc(/C=C/C(=O)N2C[C@@H](CCl)c3c2cc(O)c2[nH]c(C(F)(F)F)c(C(=O)OC)c32)c(OC)c1OC | – | 89% | -1% | 4.6 | IC50 (HeLa; hela): 0.00158 ng/mL (≈ 0.00168 nM)
CCc1c(/C=C/C(=O)N2C[C@@H](CCl)c3c2cc(O)c2[nH]c(C(F)(F)F)c(C(=O)OC)c32)ccc(/C=C/C(=O)N2C[C@@H](CCl)c3c2cc(O)c2[nH]c(C(F)(F)F)c(C(=O)OC)c32)c1CC | – | – | – | – | IC50 (HeLa; hela): 0.00138 ng/mL (≈ 0.00147 nM)
COC(=O)c1c(C(F)(F)F)[nH]c2c(O)cc3c(c12)[C@H](CCl)CN3C(=O)/C=C/c1ccc(/C=C/C(=O)N2C[C@@H](CCl)c3c2cc(O)c2[nH]c(C(F)(F)F)c(C(=O)OC)c32)c2cc3ccccc3cc12 | 3.25 ng/mL (≈ 3.32 nM) | 82% | -6% | 3.5 | –
COC(=O)c1c(C(F)(F)F)[nH]c2c(O)cc3c(c12)[C@H](CCl)CN3C(=O)/C=C/c1ccc(-c2ccc(/C=C/C(=O)N3C[C@@H](CCl)c4c3cc(O)c3[nH]c(C(F)(F)F)c(C(=O)OC)c43)cn2)nc1 | 0.0198 ng/mL (≈ 0.0207 nM) | 88% | 4% | 3.6 | –
COC(=O)c1c(C(F)(F)F)[nH]c2c(O)cc3c(c12)[C@H](CCl)CN3C(=O)/C=C/c1ccc(/C=C/C(=O)N2C[C@@H](CCl)c3c2cc(O)c2[nH]c(C(F)(F)F)c(C(=O)OC)c32)c2ccccc12 | 0.011 ng/mL (≈ 0.0118 nM) | 85% | 3% | 7.4 | –
COc1cccc2c1C(=O)c1c(O)c3c(c(O)c1C2=O)C[C@@](O)(C(=O)CO)C[C@@H]3O[C@H]1C[C@H](N)[C@H](O)[C@H](C)O1 [DOXORUBICIN] | – | – | – | – | IC50 (A2780; Homo sapiens, A2780, read-out: IC50): 12.1 ng/mL (≈ 22.3 nM); IC50 (DLD-1): 136 ng/mL (≈ 250 nM); IC50 [4]: 905 ng/mL (≈ 1670 nM); IC50 (SBC-3; Homo sapiens, SBC-3, read-out: IC50): 11.2 ng/mL (≈ 20.6 nM); IC50 [5]: 129 ng/mL (≈ 237 nM); IC50 (ZR-75-1; Homo sapiens, ZR-75-1, read-out: IC50): 6.39 ng/mL (≈ 11.8 nM)
COC(=O)c1c(C(F)(F)F)[nH]c2c(O)cc3c(c12)[C@H](CCl)CN3C(=O)/C=C/c1ccc(/C=C/C(=O)N2C[C@@H](CCl)c3c2cc(O)c2[nH]c(C(F)(F)F)c(C(=O)OC)c32)cc1 | – | 89% | -5% | 30.7 | IC50 (A2780; a2780): 0.000397 ng/mL (≈ 0.000451 nM); IC50 (DLD-1): 0.0149 ng/mL (≈ 0.0169 nM); IC50 (HeLa; hela): 0.00274 ng/mL (≈ 0.00312 nM); IC50 [4]: 0.816 ng/mL (≈ 0.928 nM); IC50 (PC-3): 0.148 ng/mL (≈ 0.168 nM); IC50 (SBC-3; sbc-3): 0.00122 ng/mL (≈ 0.00139 nM); IC50 [5]: 0.00349 ng/mL (≈ 0.00397 nM); IC50 (ZR-75-1; zr-75-1): 0.00463 ng/mL (≈ 0.00526 nM); Inhibition (Homo sapiens [6]): 77%; Inhibition (Homo sapiens [7]): 83%
COC(=O)c1c(C(F)(F)F)[nH]c2c(O)cc3c(c12)[C@H](CCl)CN3C(=O)/C=C/c1ccc(/C=C/C(=O)N2C[C@@H](CCl)c3c2cc(O)c2[nH]c(C(F)(F)F)c(C(=O)OC)c32)c2c(OC)ccc(OC)c12 | 0.00934 ng/mL (≈ 0.00944 nM) | – | – | – | –
COC(=O)c1c(C(F)(F)F)[nH]c2c(O)cc3c(c12)[C@H](CCl)CN3C(=O)/C=C/c1ccc(/C=C/C(=O)N2C[C@@H](CCl)c3c2cc(O)c2[nH]c(C(F)(F)F)c(C(=O)OC)c32)c2c1OCO2 | 0.00595 ng/mL (≈ 0.00644 nM) | 90% | -2% | 13.3 | –
COC(=O)c1c(C(F)(F)F)[nH]c2c(O)cc3c(c12)[C@H](CCl)CN3C(=O)/C=C/c1cccc(/C=C/C(=O)N2C[C@@H](CCl)c3c2cc(O)c2[nH]c(C(F)(F)F)c(C(=O)OC)c32)c1 | 54.6 ng/mL (≈ 62.1 nM) | 91% | -5% | – | –
COC(=O)c1c(C(F)(F)F)[nH]c2c(O)cc3c(c12)[C@H](CCl)CN3C(=O)/C=C/c1ccc(-c2ccc(-c3ccc(/C=C/C(=O)N4C[C@@H](CCl)c5c4cc(O)c4[nH]c(C(F)(F)F)c(C(=O)OC)c54)cc3)cc2)cc1 | 48.3 ng/mL (≈ 46.8 nM) | 84% | -11% | – | –
COC(=O)c1c(C(F)(F)F)[nH]c2c(O)cc3c(c12)[C@H](CCl)CN3C(=O)/C=C/c1cc(OC)c(/C=C/C(=O)N2C[C@@H](CCl)c3c2cc(O)c2[nH]c(C(F)(F)F)c(C(=O)OC)c32)cc1OC | 9.71 ng/mL (≈ 10.3 nM) | 81% | 3% | >6.5 | –
COC(=O)c1c(C(F)(F)F)[nH]c2c(O)cc3c(c12)[C@H](CCl)CN3C(=O)/C=C/c1c2ccccc2c(/C=C/C(=O)N2C[C@@H](CCl)c3c2cc(O)c2[nH]c(C(F)(F)F)c(C(=O)OC)c32)c2ccccc12 | 1.51 ng/mL (≈ 1.54 nM) | 75% | -18% | – | –
COC(=O)c1c(C(F)(F)F)[nH]c2c(O)cc3c(c12)[C@H](CCl)CN3C(=O)/C=C/c1ccc(-c2ccc(/C=C/C(=O)N3C[C@@H](CCl)c4c3cc(O)c3[nH]c(C(F)(F)F)c(C(=O)OC)c43)cc2)cc1 | 0.141 ng/mL (≈ 0.148 nM) | 83% | 4% | 3.7 | –
Cc1c[nH]c2c(O)cc3c(c12)[C@H](CCl)CN3C(=O)c1cc2cc(NC(=O)Nc3ccc4[nH]c(C(=O)N5C[C@@H](CCl)c6c5cc(O)c5[nH]cc(C)c65)cc4c3)ccc2[nH]1 [BIZELESIN] | – | 90% | -3% | 8.4 | Inhibition (Homo sapiens [8]): 56%; Inhibition (Homo sapiens [7]): 53%
CO[C@@]12[C@H](COC(N)=O)C3=C(C(=O)C(C)=C(N)C3=O)N1C[C@@H]1N[C@@H]12 [MITOMYCIN] | – | – | – | – | Inhibition (Homo sapiens [9]): 65%
COC(=O)c1c(C(F)(F)F)[nH]c2c(O)cc3c(c12)[C@H](CCl)CN3C(=O)c1cc2cc(-c3ccc4[nH]c(C(=O)N5C[C@@H](CCl)c6c5cc(O)c5[nH]c(C(F)(F)F)c(C(=O)OC)c65)cc4c3)ccc2[nH]1 | – | 84% | 1% | 3.3 | IC50 (HeLa; hela): 0.0049 ng/mL (≈ 0.00499 nM)
COC(=O)c1c(C(F)(F)F)[nH]c2c(O)cc3c(c12)[C@H](CCl)CN3C(=O)/C=C/c1ccc(/C=C/C(=O)N2C[C@@H](CCl)c3c2cc(O)c2[nH]c(C(F)(F)F)c(C(=O)OC)c32)c2c1OCCO2 | – | 91% | 3% | 9 | IC50 (HeLa; hela): 0.00276 ng/mL (≈ 0.00294 nM)
COC(=O)c1c(C(F)(F)F)[nH]c2c(O)cc3c(c12)[C@H](CCl)CN3C(=O)/C=C/c1ccc(/C=C/C(=O)N2C[C@@H](CCl)c3c2cc(O)c2[nH]c(C(F)(F)F)c(C(=O)OC)c32)c2c1C(=O)c1ccccc1C2=O | 0.523 ng/mL (≈ 0.518 nM) | 84% | -4% | 6.6 | –
